# Compound activity (PubChem)
# This is a sample that favours compounds with a hit; in the whole collection about 1.1% have one here.
# CAL PDZ FP-1 – untagged CAL PDZ binding inhibitors, primary screen, biochemical, fluorescence polarization, HTS; Golgi-associated PDZ and coiled-coil motif-containing protein (Homo sapiens), Q9HD26; purified CAL PDZ, TMR-peptide fluorescence polarization, 1 h; inhibition, % at 24.9 µM; hit rate 0.92% among 300,000;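 active = mean inhibition of at least 30% with at least half of replicates also reaching 30%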;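 note: 0% = DMSO neutral control and 100% = excess unlabeled competitor peptide PRC23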
# ERp5 inh – inhibitors of ERp5-driven insulin aggregation, primary screen, biochemical, turbidity, absorbance 650 nm, single point | Protein disulfide-isomerase A6 (Homo sapiens), Q15084 | 90 min | hit rate 0.05% among 350,000 | inhibition, % at 9.99 µM;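 active = mean replicate inhibition above about 25%, with every replicate also reaching it, limit read from the data, passing the limit was not always enough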
# Rin1-Abl PPI inh – inhibitors of Rin1-Abl protein binding, primary screen, biochemical, TR-FRET. Tyrosine-protein kinase ABL1 (Homo sapiens) + Ras and Rab interactor 1 (Homo sapiens), …. inhibition, % at 7.35 µM. hit rate 0.4% among 360,000. AID 588664, 2011; in the data active = inhibition above about 5%, passing the limit was not always enough
# CAL PDZ FP-2 – CAL PDZ peptide-binding inhibitors, primary screen, biochemical, fluorescence polarization, Cer-tagged CAL PDZ, HTS. Golgi-associated PDZ and coiled-coil motif-containing protein (Homo sapiens), Q9HD26. purified CAL PDZ, TMR-peptide fluorescence polarization, 1 h. inhibition, % at 20 µM. hit rate 0.02% among 330,000. AID 504414, 2011;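 active = highest replicate inhibition of at least 40%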;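 note: plate controls were DMSO neutral control wells for no effect and unlabeled competitor peptide control wells for full effect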
#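 Read-out basis: mP drop reported as inhibition | Assay system: Tagged CAL PDZ protein CerCALP, purified | Benchmarks: Unlabelled peptide for full inhibition, DMSO wells as neutral | Schedule: 1 h incubation at room temperature before polarization reading | Buffer or medium: Sodium phosphate/NaCl buffer pH 7.4 with TCEP, IgG, Thesit | Doses: Single point, 20 µM | Measured by: Fluorescence polarization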
# PDI turbidity – inhibitors of human PDI, primary screen, biochemical, turbidity, single point, plate reader; PDI insulin aggregation turbidity, A650, 90 min; Protein disulfide-isomerase (Homo sapiens), P07237; inhibition, % at 10 µM; hit rate 0.052% among 350,000; AID 588391, 2011;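 active = mean inhibition across replicates of 30% or more, whatever share of single replicates reach that level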
# ERAP1 HTS inh – human ERAP1 aminopeptidase inhibitors, primary screen, biochemical, single point, plate reader | Endoplasmic reticulum aminopeptidase 1 (Homo sapiens), Q9NZ08 | recombinant ERAP1, Leu-AMC fluorescence, 60 min | inhibition, % at 10.7 µM | hit rate 0.15% among 340,000;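 active = mean replicate inhibition of at least 30%, or all replicates individually reaching that 30% level; inactive = mean below 30% and not every replicate reaching it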;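 note: 0% = neutral control wells and 100% = L-leucinethiol positive control wells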
# Target sequence (Q9NZ08 whole entry, looked up): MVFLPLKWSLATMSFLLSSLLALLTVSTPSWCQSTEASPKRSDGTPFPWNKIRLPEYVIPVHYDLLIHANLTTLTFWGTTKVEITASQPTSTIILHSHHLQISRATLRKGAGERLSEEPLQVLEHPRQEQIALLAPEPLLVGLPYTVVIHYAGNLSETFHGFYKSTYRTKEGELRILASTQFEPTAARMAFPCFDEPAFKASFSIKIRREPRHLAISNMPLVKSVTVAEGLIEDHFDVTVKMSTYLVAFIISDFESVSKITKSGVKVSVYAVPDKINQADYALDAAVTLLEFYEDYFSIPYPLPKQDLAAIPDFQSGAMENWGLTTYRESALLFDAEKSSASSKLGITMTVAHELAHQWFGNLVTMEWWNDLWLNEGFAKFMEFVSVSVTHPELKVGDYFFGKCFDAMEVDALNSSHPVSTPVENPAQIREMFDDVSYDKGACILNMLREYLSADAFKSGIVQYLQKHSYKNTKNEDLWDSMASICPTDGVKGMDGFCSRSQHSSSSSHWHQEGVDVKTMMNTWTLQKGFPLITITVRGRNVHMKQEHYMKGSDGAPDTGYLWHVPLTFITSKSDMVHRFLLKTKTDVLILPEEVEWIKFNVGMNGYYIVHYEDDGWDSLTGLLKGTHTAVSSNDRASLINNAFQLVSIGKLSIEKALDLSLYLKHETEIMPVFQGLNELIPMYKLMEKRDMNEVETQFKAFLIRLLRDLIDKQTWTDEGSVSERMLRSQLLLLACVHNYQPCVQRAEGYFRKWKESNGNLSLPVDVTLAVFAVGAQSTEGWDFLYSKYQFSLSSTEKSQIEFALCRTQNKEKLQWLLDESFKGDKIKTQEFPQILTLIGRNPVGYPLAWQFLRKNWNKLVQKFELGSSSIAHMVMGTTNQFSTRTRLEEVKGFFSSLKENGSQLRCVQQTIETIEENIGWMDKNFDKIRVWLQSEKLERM
# Rin1 Abl conf – Rin1-Abl binding inhibitor retest, confirmation, biochemical, TR-FRET | shares compounds with Rin1-Abl PPI inh | purified proteins | inhibition, % at 7.35 µM | hit rate 49% among 1,300 | AID 602124, 2011
# GFP quencher – GFP fluorescence inhibitors and quenchers, artefact control for Rin1-Abl interaction inhibitor project, biochemical. shares compounds with Rin1-Abl PPI inh. inhibitors/quenchers counterscreen. inhibition, % at 6.75 µM. hit rate 8.5% among 1,300;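 note: ABL1-eGFP fusion protein alone without its partner RIN1-SBP; 0% = protein with vehicle and 100% = wells lacking protein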
# GFP quench dose – GFP fluorescence inhibitors and quenchers, dose response, artefact control for Rin1-Abl interaction inhibitor project, biochemical; shares compounds with Rin1-Abl PPI inh; GFP fluorescence interference/quenching counterscreen; IC50, µM; 230 tested, under 10 active; AID 602182, 2012; call rule not given here;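 note: ABL1-eGFP fusion protein alone without its RIN1 binding partner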
# Active calls of the source: *; . = not tested or not shown. Cut-off read from the data, not from the text of the source, unless noted: active = inhibition above about 6.5%; inactive = the rest.
SMILES,CAL PDZ FP-1,ERp5 inh,Rin1-Abl PPI inh,CAL PDZ FP-2,PDI turbidity,ERAP1 HTS inh,Rin1 Abl conf,GFP quencher,others
COc1ccc(C2C(C(=O)N3CCN(c4ccccn4)CC3)CCC(=O)N2c2ccc(OC)cc2)cc1 (centres undefined),5,0,7.5*,-1,6,-1,4,-3,
CC(=O)Nc1cccc(-c2ccnc3c2CC(C(=O)NCc2ccncc2)O3)c1 (centres undefined),.,-1,-3,.,-1,-6,.,.,
C=CCNC(=O)c1ccc2nc(Cc3ccc(OC)cc3)oc2c1,-1,0,2,-1,6,2,.,.,
O=C(COc1ccc(Cl)cc1Br)OCC(=O)c1ccc[nH]1,1,-2,8.3*,-5,3,0,-1,3,
COCC(=O)NC[C@@H]1[C@H](c2ccccc2)[C@H](CO)N1C(=O)c1ccccc1,.,-4,.,.,.,-1,.,.,
Cc1cccc(C(=O)Nc2cccc(C(=O)N/N=C/c3ccccn3)c2)c1,-5,-1,19*,.,-3,-3,-3,0,
CCn1c2ccccc2c2cc(CN3CCN(S(C)(=O)=O)CC3)ccc21,-4,.,6.1*,-2,5,.,-2,-2,
NS(=O)(=O)c1ccc(N=Nc2c[nH]c(=O)c(O)c2)cc1,-9,3,18*,.,-4,11,14*,24*,
Cc1ccccc1Nc1nc(N)nc(CSc2nnc(-c3ccccc3)n2C)n1,-1,.,-1,-2,0,.,.,.,
CO[C@@H]1CN(C)C(=O)c2cc(NC(=O)Nc3ccc(F)cc3)ccc2OC[C@H](C)NC[C@@H]1C,.,-1,.,.,.,-2,.,.,
CCOC(=O)c1ccccc1NC(=O)c1cccc([N+](=O)[O-])c1,-3,0,9.8*,-1,0,-2,-3,0,
CC(=O)Nc1ccc(-c2ccnc3c2CC(C(=O)NCc2ccc(N4CCN(C)CC4)cc2)O3)cc1 (centres undefined),.,-2,14*,.,-3,-2,14*,-1,
CCc1cccc(NC(=O)CCCCCC2NC(=O)NC2C)c1 (centres undefined),2,2,97*,-1,2,-3,100*,1,GFP quench dose=>68
O=S(=O)(N[C@H]1CC[C@H](CCn2cc(-c3cccnc3)nn2)O[C@H]1CO)c1ccc(F)cc1,.,-2,.,.,.,0,.,.,
O=C(C[C@H]1CC[C@H]2[C@@H](COC[C@@H](O)CN2S(=O)(=O)c2ccccc2)O1)N1CCOCC1,.,5,.,.,.,-8,.,.,
COc1cc(C)c(CN2CCC(Oc3ccc(C(=O)N4CCCC4)cc3)CC2)cc1C,0,2,1,-3,1,0,.,.,
Cc1ccc(-n2cccn2)c(CN2CCCC(C(=O)c3ccc4c(c3)OCO4)C2)c1 (centres undefined),-1,-2,-1,-2,-8,7,.,.,
CN(Cc1cnccn1)C(=O)C1CCC(=O)N(CCc2ccccc2)C1 (centres undefined),-2,-2,25*,-3,5,6,29*,1,GFP quench dose=>68
Cc1c(C(=O)N2CCCCCC2)oc2ccccc12,3,.,6.6*,.,-4,.,1,-1,
C#CCOCCOCCOCCNc1nc(N2CCN(C(=O)CCCCCCCCCCNC(=O)[C@H](CCCCN)n3cc(CCCC(=O)O)nn3)CC2)nc(N2CCN(C(=O)CCCCCCCCCCNC(=O)[C@H](CCCCN)n3cc(CCCC(=O)O)nn3)CC2)n1,-5,.,1,-2,-10,.,.,.,
O=C(C[C@@H]1CC[C@H](NC(=O)c2ccc(F)cc2)[C@@H](CO)O1)NCc1ccncn1,.,-3,.,.,.,4,.,.,
Oc1ccc(/C=N/Nc2ncc(Br)cn2)c(O)c1,1,.,12*,0,3,.,9.9*,2,
COc1ccc(C[C@H]2CN3C(=NC[C@@H]3C(C)C)N2C[C@H](C)NC(=O)c2ccc(C)c(Br)c2)cc1,0,11,2,-2,-1,.,.,.,
C[C@H](CO)N1C[C@H](C)[C@H](CN(C)S(=O)(=O)c2ccc([N+](=O)[O-])cc2)OCc2ccccc2-c2c(n(C)c3ccccc23)C1=O,.,-10,.,.,.,-1,.,.,
Cc1ccc(NC(=O)CN2C(=O)C3C4C=CC(C4)C3C2=O)cc1 (centres undefined),2,1,6.3*,0,8,2,-2,1,
SMILES,CAL PDZ FP-1,ERp5 inh,Rin1-Abl PPI inh,CAL PDZ FP-2,PDI turbidity,ERAP1 HTS inh,Rin1 Abl conf,GFP quencher,others
C[C@H]1CN([C@@H](C)CO)C(=O)Cc2cc(NS(=O)(=O)c3ccccc3)ccc2O[C@H]1CN(C)S(=O)(=O)c1ccccc1,.,-2,.,.,.,-2,.,.,
O=C1N(c2cccc(Cl)c2)C(c2ccc(Cl)cc2)N2CCCN12 (centres undefined),-2,.,11*,-1,0,.,18*,-2,GFP quench dose=>68
CCCNC(=O)N1[C@@H]2CN(C(=O)c3ccc(F)cc3)c3ccccc3[C@@H]2[C@@H]1CO,.,-1,.,.,.,3,.,.,
CN(C(=O)c1ccc(NC(=O)Cc2ccc(NC(=O)C3CCN(C(=O)C4CCCC4)CC3)cc2)cc1)C1CC1,0,7,78*,0,-8,-1,84*,-1,
Cc1ccc(NC(=O)CCCCCNS(=O)(=O)c2ccc(C)cc2)cc1,-2,.,-1,0,-1,.,.,.,
C[C@@H]1CN([C@@H](C)CO)C(=O)c2cc(/C=C/c3ccccc3)cnc2O[C@@H]1CN(C)C(=O)Nc1ccccc1F,.,-2,.,.,.,-2,.,.,
C[C@H](CO)N1C[C@H](C)[C@@H](CN(C)Cc2ccc(Oc3ccccc3)cc2)Oc2c(NC(=O)c3ccncc3)cccc2C1=O,-1,0,30*,-1,2,2,28*,1,
C[C@@H]1CN([C@@H](C)CO)C(=O)c2cccc(NC(=O)Nc3ccc(F)cc3)c2O[C@@H]1CN(C)S(C)(=O)=O,.,1,.,.,.,-2,.,.,
O=C(C1CC1)N1CCN(c2ccc([N+](=O)[O-])cc2)CC1,.,3,-5,.,1,5,.,.,
O=C(Cc1ccncc1)Nc1ccc2c(c1)[C@@H]1C[C@H](CC(=O)N3CCc4ccccc4C3)O[C@H](CO)[C@@H]1O2,.,-4,.,.,.,1,.,.,
